Data set [1] is described as follows: AUC (0 to infinity) in Sprague-Dawley rat at 10 mg/kg, po by LC/MS/MS analysis. It counts as ADME, organism-based. Also noted: time infinity, dose 10 mg/kg, route oral. The note with it: plasma. In outline:
(§1)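 Sprague-Dawley rats dosed orally at 10 mg/kg; blood drawn at various time points into lithium heparin tubes, centrifuged, plasma stored at −20 °C until analysis. Values are mean ± SEM of at least three experiments.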

The nature of data set [2]: Oral bioavailability in Sprague-Dawley rat at 10 mg/kg by LC/MS/MS analysis. The note with it: in vivo. Type of data set: ADME, organism-based. An outline of the steps: as §1
Data set [3] can be described thus: Half life in Sprague-Dawley rat at 10 mg/kg, po by LC/MS/MS analysis. Type of data set: ADME, organism-based. Also noted: dose 10 mg/kg, route oral. The note with it: in vivo. An outline of the steps: as §1
The nature of data set [4]: Tmax in Sprague-Dawley rat at 10 mg/kg, po by LC/MS/MS analysis. It counts as ADME, organism-based. Also noted: dose 10 mg/kg, route oral. The note with it: in vivo. In outline:
as §1

A short description of data set [5]: Ratio of drug level in brain to plasma in Sprague-Dawley rat at 10 mg/kg, po measured 9 hrs post dose by LC/MS/MS analysis. It counts as ADME, organism-based. Also noted: dose 10 mg/kg, route oral. The note with it: read-out: BPR. In outline: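 Rats given 10 mg/kg orally and sacrificed at 3, 5 and 9 h post-dose; whole brain and blood collected and stored at −20 °C; brain/plasma ratio reported at 9 h. Mean ± SEM, at least three experiments.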

Data set [6] is described as follows: Cmax in Sprague-Dawley rat at 10 mg/kg, po by LC/MS/MS analysis. It counts as ADME, organism-based. Also noted: dose 10 mg/kg, route oral. The note with it: in vivo. An outline of the steps: as §1
The target in data set [7] is T1, Cannabinoid receptor 1 (Homo sapiens, UniProt P21554). The data set can be described thus: Displacement of [3H]-CP-55940 from human CB1 receptor expressed in CHO cells pretreated for 10 mins measured after 3 hrs by scintillation counting. Type of data set: cell-based. An outline of the steps: (§2)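 Whole-cell binding in CHO cells stably expressing hCB1 or hCB2, serum-starved in serum-free F12 for 3 h, pretreated with varying compound concentrations 10 min, then [3H]-CP-55940 added; 3 h at 37 °C. Cells washed 5× with warm PBS, lysed in PBS/1% SDS, bound radioactivity counted. Triplicate; Ki from nonlinear-regression IC50 via Cheng-Prusoff; mean ± SEM, n = 3 independent experiments.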
On the technique in general: Loss of bound radioactivity is the signal in a displacement assay; it reports binding, not function.

For data set [8], the system named is Mus musculus. The data set can be described thus: Antiobesity activity in diet-induced obese C57BL/6J mouse assessed as reduction in visceral fat mass at 10 mg/kg, po qd for 35 days. Also noted: dose 10 mg/kg. Type of data set: functional, organism-based. An outline of the steps:
(§3)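 DIO mice aged 20–24 weeks, kept on high-fat diet throughout, group-housed at 25 °C on a 12 h/12 h light-dark cycle, conditioned to water gavage for 5 days. Dosed orally once daily for 35 days with vehicle (0.1% Tween 80) or compound at 10 mg/kg, 1 h before dark cycle; n = 9–10/group. Food intake and body weight measured weekly; visceral fat mass at study end.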

The target in data set [9] is T1, Cannabinoid receptor 1. In words: Antagonist activity at human CB1 receptor expressed in CHO cells coexpressing Galpha15/16 assessed as inhibition of CP55940-induced Ca2+ release after 10 mins by micro plate reader assay. It counts as functional, cell-based. In outline: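 CHO-hCB1 cells co-expressing Gα15/16 loaded with fluo-4 AM in HBSS (with […] sulfinpyrazone, pH 7.4) at 37 °C for 50 min, washed, then given test compound at various concentrations (DMSO final 1%) for 10 min at room temperature before CP55940 addition; intracellular calcium read at ex 485/em 525 nm. Triplicate; IC50 from dose-response curves, mean ± SEM, n = 3.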

Data set [10] has as its target Cannabinoid receptor 2 (Homo sapiens, UniProt P34972). The data set can be described thus: Displacement of [3H]-CP-55940 from human CB2 receptor expressed in CHO cells pretreated for 10 mins measured after 3 hrs by scintillation counting. It counts as cell-based. In outline:
as §2

Data set [11] relates to Mus musculus. In words: Antiobesity activity in diet-induced obese C57BL/6J mouse assessed as reduction of body weight at 10 mg/kg, po qd for 35 days. It counts as functional, organism-based. Also noted: dose 10 mg/kg. An outline of the steps:
as §3

The subject of data set [12] is Mus musculus. The data set can be described thus: Antiobesity activity in diet-induced obese C57BL/6J mouse assessed as reduction in food intake at 10 mg/kg, po qd for 35 days. Type of data set: functional, organism-based. Also noted: dose 10 mg/kg. In outline:
as §3

Active and inactive are the calls of the source. No cut-off for these calls is given here.

T1 sequence (P21554 whole entry): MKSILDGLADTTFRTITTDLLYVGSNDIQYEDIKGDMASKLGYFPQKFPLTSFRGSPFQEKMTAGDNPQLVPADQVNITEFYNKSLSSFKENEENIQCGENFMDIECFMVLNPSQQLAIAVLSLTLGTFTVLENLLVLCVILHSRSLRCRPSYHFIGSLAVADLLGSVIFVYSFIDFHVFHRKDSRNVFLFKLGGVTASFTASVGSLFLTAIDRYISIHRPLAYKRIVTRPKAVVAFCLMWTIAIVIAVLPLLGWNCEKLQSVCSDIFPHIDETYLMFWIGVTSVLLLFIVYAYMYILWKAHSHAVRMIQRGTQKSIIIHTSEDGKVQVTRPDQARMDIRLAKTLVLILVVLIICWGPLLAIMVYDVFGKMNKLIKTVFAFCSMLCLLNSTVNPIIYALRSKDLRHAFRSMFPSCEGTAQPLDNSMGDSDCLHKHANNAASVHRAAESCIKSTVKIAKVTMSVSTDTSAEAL
Chain of Cannabinoid receptor 2 (P34972 whole entry): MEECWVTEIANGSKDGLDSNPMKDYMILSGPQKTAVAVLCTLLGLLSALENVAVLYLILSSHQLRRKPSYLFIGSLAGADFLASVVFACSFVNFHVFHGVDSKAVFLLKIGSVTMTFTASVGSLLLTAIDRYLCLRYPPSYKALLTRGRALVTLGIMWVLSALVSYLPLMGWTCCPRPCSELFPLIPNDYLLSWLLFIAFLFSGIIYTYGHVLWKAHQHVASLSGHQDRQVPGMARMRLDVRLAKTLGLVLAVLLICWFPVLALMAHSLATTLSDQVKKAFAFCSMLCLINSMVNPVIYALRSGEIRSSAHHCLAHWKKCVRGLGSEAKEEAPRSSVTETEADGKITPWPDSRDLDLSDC

Take `Cc1ccc(C(c2ccc(Cl)cc2Cl)N2CCN(C(=O)NC3CCCCC3)CC2)cc1` (racemic): the AUC(0-inf) – broadly, total exposure, with the tail of the curve extrapolated – in data set [1] worked out at 883 ng·h/mL. Besides, the bioavailability (usually the share of a dose that reaches the circulation, judged against a reference dose that is usually intravenous) in [2] was determined as 8%. Also, in [3], the half-life (as a rule, how long it takes for the measured level to halve) was 2.3 h. Further, the Tmax – broadly, the time from dosing to the highest level – in data set [4] stood at 2.4 h. Besides, the Kp at 9 h in [5] turned out to be 0.91. The Cmax – broadly, the maximum level reached in the sampled fluid or tissue – in data set [6] came to 180 ng/mL.
In the case of `Cc1ccc([C@H](c2ccc(Cl)cc2Cl)N2CCN(C(=O)NC3CCCCC3)CC2)cc1`, the Ki – broadly, a dissociation constant, usually derived from enzyme kinetics or from competition with a known ligand – in data set [7] was 0.0002 µM; in [10], 0.227 µM. In addition, the result in data set [8] and in data set [11] was Active. For the same compound, in [1], the area under the curve AUC(0-inf) worked out at 655 ng·h/mL. The IC50 (commonly the concentration at which inhibition is half-maximal) in data set [9] is 0.0009 µM. Besides, the bioavailability in data set [2] came to 15%. Besides, in data set [3], the half-life stood at 3.8 h. Also, in [4], the time to peak (Tmax) amounted to 1.2 h. Besides, the Kp at 9 h in data set [5] came out at 0.88. Besides, the concentration in data set [6] peaked (Cmax) at 116 ng/mL. In data set [12], the result was inactive.
`Cc1ccc([C@@H](c2ccc(Cl)cc2Cl)N2CCN(C(=O)NC3CCCCC3)CC2)cc1`: the values for the inhibition constant Ki in data set [7] and in data set [10] were 0.0011 µM and 0.242 µM, respectively. For the same compound, the total exposure AUC(0-inf) in data set [1] amounted to 695 ng·h/mL. Besides, the IC50 in data set [9] was 0.0215 µM. In data set [2], this compound gave a bioavailability of 6%. In addition, in data set [3], the half-life is 3.4 h. In addition, the Tmax in data set [4] came to 1.3 h. In data set [5], the Kp at 9 h was determined as 1.42. The compound also came in with a peak concentration (Cmax) in data set [6] of 128 ng/mL. Further, the result in data set [11] and in data set [12] was inactive.

The record behind these values is ChEMBL document CHEMBL1909527, “Asymmetric synthesis and biological evaluation of N-cyclohexyl-4-[1-(2,4-dichlorophenyl)-1-(p-tolyl)methyl]piperazine-1-carboxamide as hCB1 receptor antagonists” (Eur J Med Chem, 2011).
